Experimental data published in ChEMBL document CHEMBL5674882, “Benzolactam-related compounds promote apoptosis of HIV-infected human cells via protein kinase C-induced HIV latency reversal” (J Biol Chem, 2019).
The source made the active and inactive calls. No cut-off for these calls is given here.

Columns and labels:
[1] = molecular target: T1, Protein kinase C (PKC) (Homo sapiens) (UniProt O94806+P41743+P17252+P05129+Q05655+P05771+Q05513+Q02156+P24723+Q15139+Q04759); experiment: Activation of PKC in human ACH-2 cells infected with latent HIV-1 assessed as reversal of HIV-1 latency by measuring increase in p24 antigen level at 5 to 50 nM incubated for 48 hrs in presence of 100 nM GSK525762A by chemiluminescent enzyme immunoassay; type: cell-based; conditions: ACH-2 cell line, dose 5-50 nM
Procedure, shortened: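 ACH-2 cells treated 48 h with 5–50 nM of the test agent, alone or combined with 100 nM GSK525762A (BRD4 inhibitor). Supernatant p24 measured by chemiluminescent immunoassay. Synergy or antagonism scored with the Bliss independence model (Δfaxy >0 synergy, <0 antagonism). Three independent experiments, mean ± S.D.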

ACH-2 cell line = experiment: Induction of apoptosis in human ACH-2 cells at 1 uM after 48 hrs by PI/annexin-V staining based flow cytometry; type: functional
J-Lat 6.3 [2] = experiment: Induction of apoptosis in human J-Lat 6.3 cells at 1 uM incubated for 48 hrs by propidium iodide/annexin-V staining based flow cytometry (reference value: 3.16%); type: functional
[3] = Toxicity in human CD4+ T-cells assessed as elevation of supernatant cytokine concentrations of IL-5 incubated for 24 hrs by bead-based immunoassay; conditions: cd4+ t cell
Procedure, shortened: (§1)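 Purified CD4+ T-cells from healthy donors treated 24 h with 1 μm drug, 1 μm JQ1, or the combination. IL-2, IL-5, IL-6, IL-13, TNFα and IFN-γ in supernatants measured by flow-cytometry bead-based Th1/Th2 immunoassay. Run in duplicate.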

[4] = Toxicity in human PBMC assessed as reduction in cell viability after 5 days by WST8 assay; type: cell-based; conditions: time 5 day
Procedure, shortened: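 PBMC from a healthy donor exposed to drug, with viability determined at day 5. CC50 is the concentration reducing viability by 50%.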

[5] = Induction of apoptosis in human CEM A3.01 cells assessed as caspase-3 activation at 1 uM incubated for 24 hrs by flow cytometry; type: functional
Procedure, shortened: (§2)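 Cells fixed in 1% paraformaldehyde, permeabilized, stained 30 min on ice with anti-active caspase-3 mAb, and analysed by flow cytometry. Three independent experiments.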

[6] = Toxicity in human CD4+ T-cells assessed as elevation of supernatant cytokine concentrations of IL-6 incubated for 24 hrs by bead-based immunoassay; conditions: cd4+ t cell; procedure, shortened: as §1
[7] = Toxicity in human CD4+ T-cells assessed as elevation of supernatant cytokine concentrations of IL-5 incubated for 24 hrs in presence of JQ1 by bead-based immunoassay; conditions: cd4+ t cell; procedure, shortened: as §1
U1 [8] = experiment: Induction of apoptosis in human U1 cells at 1 uM incubated for 48 hrs by propidium iodide/annexin-V staining based flow cytometry; type: functional
[9] = molecular target: T1, Protein kinase C (PKC) (Homo sapiens); experiment: Activation of PKC in human U1 cells infected with latent HIV-1 assessed as reversal of HIV-1 latency by measuring increase in p24 antigen level at 1 to 10000 nM incubated for 48 hrs by chemiluminescent enzyme immunoassay; type: cell-based; conditions: filed as activator, dose 1-10000 nM
Procedure, shortened: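 ACH-2 or U1 cells (5 × 10^5 cells/ml) incubated 48 h with graded drug concentrations. Supernatant p24 antigen measured by automated chemiluminescent immunoassay. EC50 calculated taking the maximum response with excess PMA as 100%. Means ± S.D. of three independent experiments.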

[10] = molecular target: T1, Protein kinase C (PKC) (Homo sapiens); experiment: (§3) Activation of PKC in human U1 cells infected with latent HIV-1 assessed as reversal of HIV-1 latency by measuring increase in p24 antigen level incubated for 48 hrs by chemiluminescent enzyme immunoassay; type: cell-based; conditions: filed as activator
Protein kinase C (PKC) [11] = experiment: as §3; type: cell-based
J-Lat 6.3 [12] = experiment: Induction of apoptosis in human J-Lat 6.3 cells assessed as caspase-3 activation at 1 uM incubated for 24 hrs by flow cytometry; type: functional; procedure, shortened: as §2
[13] = molecular target: T1, Protein kinase C (PKC) (Homo sapiens); experiment: Activation of PKC in human J-Lat 6.3 cells infected with latent HIV-1 assessed as reversal of HIV-1 latency by measuring increase of GFP-positive cells at 10 uM in presence of pan-PKC inhibitor Go-6983 incubated for 24 hrs by flow cytometry; type: cell-based
Procedure, shortened: (§4)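 J-Lat 6.3 cells pretreated 3 h with a PKC inhibitor: Gö 6983 1 µM, Gö 6976 1 µM, GF 109203X 1 µM, PKCθ/δ inhibitor 10 µM, or Rottlerin 1 µM. Then exposed to 10 µM compound for 24 h; GFP-positive cells counted by flow cytometry. Mean ± S.D.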

U1 [14] = experiment: Induction of apoptosis in human U1 cells assessed as caspase-3 activation at 1 uM incubated for 24 hrs by flow cytometry (reference value: 1.86%); type: functional; procedure, shortened: as §2
[15] = Toxicity in human CD4+ T-cells assessed as increase in ratio of CD69+ cells incubated for 24 hrs by flow cytometry; type: cell-based; conditions: cd4+ t cell
Procedure, shortened: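 Primary CD4+ T-cells from healthy donors treated with drug for 24 h. Cells stained with anti-CD25 and anti-CD69 antibodies (plus CD3, CD4, HLA-DR) for 30 min on ice, then marker-positive proportions quantified by flow cytometry.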

J-Lat 6.3 (Homo sapiens) = experiment: Induction of apoptosis in human J-Lat 6.3 cells at 1 uM incubated for 48 hrs after pre-incubated for 2 hrs with 20 uM caspase inhibitor Q-VD-Oph by propidium iodide/annexin-V staining based flow cytometry
[16] = Toxicity in human CD4+ T-cells assessed as elevation of supernatant cytokine concentrations of IFNgamma incubated for 24 hrs by bead-based immunoassay; conditions: cd4+ t cell; procedure, shortened: as §1
Protein kinase C (PKC) [17] = experiment: Activation of PKC in human J-Lat 6.3 cells infected with latent HIV-1 assessed as reversal of HIV-1 latency by measuring increase of GFP-positive cells at 1 to 10000 nM incubated for 24 hrs by flow cytometry; type: cell-based
Procedure, shortened: (§5)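 J-Lat 10.6 or J-Lat 6.3 cells (5 × 10^5 cells/ml) incubated 24 h with graded drug concentrations; % GFP-positive cells determined by flow cytometry. Means ± S.D. of three independent experiments.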

Protein kinase C (PKC) [18] = experiment: Activation of PKC in human J-Lat 10.6 cells infected with latent HIV-1 assessed as reversal of HIV-1 latency by measuring increase of GFP-positive cells at 1 to 10000 nM incubated for 24 hrs by flow cytometry; type: cell-based; procedure, shortened: as §5
[19] = Toxicity in human CD4+ T-cells assessed as elevation of supernatant cytokine concentrations of IL-6 incubated for 24 hrs in presence of JQ1 by bead-based immunoassay; conditions: cd4+ t cell; procedure, shortened: as §1
[20] = molecular target: T1, Protein kinase C (PKC) (Homo sapiens); experiment: Activation of PKC in human J-Lat 6.3 cells infected with latent HIV-1 assessed as reversal of HIV-1 latency by measuring increase of GFP-positive cells at 10 uM in presence of PKC theta/delta/epsilon/eta inhibitor PKCtheta/delta inhibitor incubated for 24 hrs by flow cytometry; type: cell-based; procedure, shortened: as §4
[21] = molecular target: T1, Protein kinase C (PKC) (Homo sapiens); experiment: Synergistic activation of PKC in human U1 cells infected with latent HIV-1 assessed as reversal of HIV-1 latency by measuring increase in p24 antigen level at 25 nM incubated for 48 hrs in presence of 100 nM JQ1 by chemiluminescent enzyme immunoassay relative to compound alone; type: cell-based; conditions: filed as activator
Procedure, shortened: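 U1 cells at 5 × 10^5 cells/ml incubated 48 h with test agent alone or plus 100 nm JQ1. Supernatant p24 antigen quantified by automated immunoassay. Fold reactivation computed versus the same agent without JQ1. Mean ± S.D. of three independent experiments.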

Question: With `CCCCCCCCCCc1ccc2c(c1)N(C)[C@@H](C(C)C)C(=O)N[C@H](CO)C2` as the compound, how does the Activity [1] read?
Answer: Its Activity is “inactive”.

Question: What about the Activity (ACH-2 cell line) of the same compound?
Answer: Its Activity is 59.7%.

Question: What about the Activity (J-Lat 6.3 [2]) of the same compound?
Answer: The Activity was 17%.

Question: What about the Activity [3] of the same compound?
Answer: The Activity was “Toxic”.

Question: And the CC50 at 120 h [4]?
Answer: Its CC50 at 120 h is 39.9 µM.

Question: And the Activity [5]?
Answer: The Activity was 2.01%.

Question: And the Activity [6]?
Answer: The Activity was “Toxic”.

Question: What about the Activity [7] of the same compound?
Answer: The Activity was “Non-Toxic”.

Question: And the Activity (U1 [8])?
Answer: Its Activity is 28.4%.

Question: And the Activity [9]?
Answer: The Activity was “Active”.

Question: And the Activity [10]?
Answer: The Activity was “Dose-Dependent Effect”.

Question: What about the EC50 (Protein kinase C (PKC) [11]) of the same compound?
Answer: Its EC50 is 0.034 µM.

Question: What about the Activity (J-Lat 6.3 [12]) of the same compound?
Answer: Its Activity is 12.2%.

Question: What about the Activity [13] of the same compound?
Answer: The Activity was “inactive”.

Question: And the Activity (U1 [14])?
Answer: The Activity was 7.7%.

Question: What about the Activity [15] of the same compound?
Answer: The Activity was “Non-Toxic”.

Question: And the Activity (J-Lat 6.3 (Homo sapiens))?
Answer: The Activity was “inactive”.

Question: And the Activity [16]?
Answer: Its Activity is “Toxic”.

Question: And the EC50 (Protein kinase C (PKC) [17])?
Answer: The EC50 was 6.3 µM.

Question: What about the EC50 (Protein kinase C (PKC) [18]) of the same compound?
Answer: The EC50 was 10.6 µM.

Question: What about the Activity [19] of the same compound?
Answer: The Activity was “Non-Toxic”.

Question: And the Activity [20]?
Answer: Its Activity is “inactive”.

Question: And the fold change (FC) [21]?
Answer: Its fold change (FC) is 22.9.
